Test results: ChEMBL document CHEMBL2040734, “Benzothiazoles: search for anticancer agents” (2012)

Key:
Assay type in all cases: functional
MDA-MB-435 = experiment: Cytotoxicity against human MDA-MB-435 cells assessed as cell growth at 1 uM after 48 hrs by sulforhodamine B assay; details: MDA-MB-435, 48 h, read-out: Activity
SN12C [1] = experiment: Cytotoxicity against human SN12C cells assessed as cell growth at 0.01 uM after 48 hrs by sulforhodamine B assay; details: read-out: Activity
T47D [2] = experiment: Growth inhibition of human T47D cells after 48 hrs by sulforhodamine B assay
In short: (§1)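 Adherent NCI-60 lines were grown in RPMI 1640 with 5% FBS and 2 mM L-glutamine, plated at 5000–40,000 cells/well and preincubated 24 h. They were then exposed to five concentrations (0.01–100 µM, from a DMSO stock) for 48 h at 37 °C, 5% CO2. Cells were fixed with cold TCA (10% final, 60 min, 4 °C) and stained with 0.4% SRB. Dye was solubilized in 10 mM Tris base and A515 read. GI50 was derived from time-zero, control and treated absorbances.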

HCT-116 [3] = experiment: Cytotoxicity against human HCT116 cells assessed as cell growth at 10 uM after 48 hrs by sulforhodamine B assay; details: HCT-116, 48 h, read-out: Activity
In short: (§2)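 Five-dose NCI panel run at 0.01, 0.1, 1, 10 and 100 µM. Cells were in RPMI 1640 with 5% FBS and 2 mM L-glutamine, seeded at 5000–40,000 cells/well and pre-incubated 24 h. Drug was diluted from a DMSO stock into medium with 50 µg/ml gentamicin. Exposure was 48 h at 37 °C, 5% CO2. Cells were fixed with cold TCA and stained with 0.4% SRB, read at 515 nm. Percent growth came from time-zero, control and test absorbances.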

SN12C [4] = experiment: Cytotoxicity against human SN12C cells assessed as cell growth at 100 uM after 48 hrs by sulforhodamine B assay; details: read-out: Activity
RXF 393 = experiment: Growth inhibition of human RXF393 cells after 48 hrs by sulforhodamine B assay; details: RXF 393, 48 h; in short: as §1
SK-OV-3 = experiment: Cytotoxicity against human SKOV3 cells assessed as cell growth at 0.01 uM after 48 hrs by sulforhodamine B assay; details: SK-OV-3, 48 h, read-out: Activity
SNB-19 = experiment: Cytotoxicity against human SNB19 cells assessed as cell growth at 0.1 uM after 48 hrs by sulforhodamine B assay; details: SNB-19, 48 h, read-out: Activity
DU-145 [5] = experiment: Cytotoxicity against human DU145 cells assessed as cell growth at 0.01 uM after 48 hrs by sulforhodamine B assay; details: DU-145, 48 h, read-out: Activity
In short: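 NCI-60 five-dose screen. Cells were grown in RPMI 1640 with 5% FBS and 2 mM L-glutamine and preincubated 24 h. Compound (DMSO stock) was tested at 0.01, 0.1, 1, 10 and 100 µM for 48 h at 37 °C. Cells were fixed in situ with cold TCA (final 10%) and stained with 0.4% SRB. A515 was read, and percent growth was calculated against time-zero and control plates.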

OVCAR-3 = experiment: Cytotoxicity against human OVCAR3 cells assessed as cell growth at 1 uM after 48 hrs by sulforhodamine B assay; details: OVCAR-3, 48 h, read-out: Activity
SF-539 = experiment: Cytotoxicity against human SF539 cells assessed as cell growth at 0.01 uM after 48 hrs by sulforhodamine B assay; details: SF-539, 48 h, read-out: Activity
SK-MEL-2 = experiment: Growth inhibition of human SK-MEL-2 cells after 48 hrs by sulforhodamine B assay; details: SK-MEL-2, 48 h; in short: as §1
HCC 2998 [6] = experiment: Cytotoxicity against human HCC2998 cells assessed as cell growth at 10 uM after 48 hrs by sulforhodamine B assay; details: HCC 2998, 48 h, read-out: Activity; in short: as §2
SN12C [7] = experiment: Cytotoxicity against human SN12C cells assessed as cell growth at 0.1 uM after 48 hrs by sulforhodamine B assay; details: read-out: Activity
DU-145 [8] = experiment: Cytotoxicity against human DU145 cells assessed as cell growth at 10 uM after 48 hrs by sulforhodamine B assay; details: DU-145, 48 h, read-out: Activity; in short: as §2
A549 = experiment: Cytotoxicity against human A549 cells assessed as cell growth at 10 '-5 M after 48 hrs by sulforhodamine B assay; details: A549, 48 h, read-out: Activity
In short: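 Primary NCI-60 single-dose screen at 10 µM. Cells were grown in RPMI 1640 with 5% FBS and 2 mM L-glutamine and plated 24 h before drug addition. Compound was solubilized in DMSO, then exposed for 48 h at 37 °C under 5% CO2. Cells were TCA-fixed and stained with SRB, and absorbance was read at 515 nm. Growth was expressed relative to time-zero and untreated controls.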

SK-MEL-28 = experiment: Cytotoxicity against human SK-MEL-28 cells assessed as cell growth at 10 '-5 M after 48 hrs by sulforhodamine B assay; details: SK-MEL-28, 48 h, read-out: Activity
HCT-116 [9] = experiment: Cytotoxicity against human HCT116 cells assessed as cell growth at 1 uM after 48 hrs by sulforhodamine B assay; details: HCT-116, 48 h, read-out: Activity; in short: as §2
IGROV-1 = experiment: Growth inhibition of human IGROV1 cells after 48 hrs by sulforhodamine B assay; details: IGROV-1, 48 h; in short: as §1
Malme-3M = experiment: Cytotoxicity against human MALME-3M cells assessed as cell growth at 0.01 uM after 48 hrs by sulforhodamine B assay; details: read-out: Activity
CCRF-CEM = experiment: Cytotoxicity against human CCRF-CEM cells assessed as cell growth at 10 uM after 48 hrs by sulforhodamine B assay; details: read-out: Activity
In short: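 CCRF-CEM suspension leukemia cells in RPMI 1640 with 5% FBS and 2 mM L-glutamine, plated 24 h before dosing. Five concentrations (0.01–100 µM) were applied from a DMSO stock for 48 h at 37 °C. Settled cells were fixed with 80% TCA (final 16%) and stained with SRB, with read-out at 515 nm. Percent growth was derived from time-zero and control absorbances.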

TK-10 = experiment: Cytotoxicity against human TK10 cells assessed as cell growth at 10 '-5 M after 48 hrs by sulforhodamine B assay; details: TK-10, 48 h, read-out: Activity
T47D [10] = experiment: Cytotoxicity against human T47D cells assessed as cell growth at 10 uM after 48 hrs by sulforhodamine B assay; details: read-out: Activity
EKVX = experiment: Cytotoxicity against human EKVX cells assessed as cell growth at 10 uM after 48 hrs by sulforhodamine B assay; details: read-out: Activity; in short: as §2
HCC 2998 [11] = experiment: Cytotoxicity against human HCC2998 cells assessed as cell growth at 1 uM after 48 hrs by sulforhodamine B assay; details: HCC 2998, 48 h, read-out: Activity; in short: as §2
SR = experiment: Cytotoxicity against human SR cells assessed as cell growth at 10 uM after 48 hrs by sulforhodamine B assay; details: read-out: Activity
HT-29 = experiment: Growth inhibition of human HT-29 cells after 48 hrs by sulforhodamine B assay; details: HT-29, 48 h; in short: as §1
SNB-75 = experiment: Cytotoxicity against human SNB75 cells assessed as cell growth at 10 uM after 48 hrs by sulforhodamine B assay; details: SNB-75, 48 h, read-out: Activity

Row | Structure (SMILES) | growth at 1 µM (MDA-MB-435) | growth at 0.01 µM (SN12C [1]) | GI50 (T47D [2]) | LC50 (concentration giving 50% net cell kill) (T47D [2]) | TGI (T47D [2]) | growth at 10 µM (HCT-116 [3]) | growth at 100 µM (SN12C [4]) | GI50 (RXF 393) | TGI (RXF 393) | growth at 0.01 µM (SK-OV-3) | growth at 0.1 µM (SNB-19) | growth at 0.01 µM (DU-145 [5]) | growth at 1 µM (OVCAR-3) | growth at 0.01 µM (SF-539) | TGI (SK-MEL-2) | growth at 10 µM (HCC 2998 [6]) | growth at 0.1 µM (SN12C [7]) | growth at 10 µM (DU-145 [8]) | growth at 10 µM (A549) | growth at 10 µM (SK-MEL-28) | other results
1 | Cc1ccc2nc(Nc3c(C)cccc3C)sc2c1 | -8% | 88% | 54.8 µM | > 100 µM | > 100 µM | 21% | 52% | 1.2 µM | > 100 µM | 101% | 87% | 104% | 72% | 99% | > 100 µM | 53% | 86% | 75% | 32.6% | 45.5% | CC50 (RXF 393; read-out: LC50 (the source's name)): > 100 µM; LC50 (concentration killing 50% of cells present at time zero) (SK-MEL-2): > 100 µM; growth at 1 µM (HCT-116 [9]): 66%; GI50 (IGROV-1): 4.16 µM; LC50 (50% net cell kill) (IGROV-1): > 100 µM; TGI (IGROV-1): > 100 µM; growth at 0.01 µM (Malme-3M): 102%; growth at 10 µM (CCRF-CEM): 58%; growth at 10 µM (TK-10): 61.3%; growth at 10 µM (T47D [10]): 60%; growth at 10 µM (EKVX): 39%; growth at 1 µM (HCC 2998 [11]): 70%; growth at 10 µM (SR): 13%; GI50 (HT-29): 0.629 µM; LC50 (concentration killing 50% of cells) (HT-29): > 100 µM; TGI (HT-29): > 100 µM; growth at 10 µM (SNB-75): 36%
2 | Clc1cccc(Cl)c1Nc1nc2cccc(Cl)c2s1 | 46% | 91% | 0.841 µM | 5.08 µM | 2.18 µM | -98% | -84% | 0.676 µM | 2.41 µM | 101% | 90% | 106% | 50% | 97% | 3.35 µM | -88% | 85% | -96% | 0.55% | -48.1% | GI50 (SK-MEL-2): 1.43 µM; growth at 1 µM (HCT-116 [9]): 51%; GI50 (IGROV-1): 1.12 µM; LC50 (50% net cell kill) (IGROV-1): 8.96 µM; TGI (IGROV-1): 3.17 µM; growth at 0.01 µM (Malme-3M): 101%; growth at 10 µM (CCRF-CEM): -34%; growth at 10 µM (TK-10): -35.7%; growth at 10 µM (T47D [10]): -90%; growth at 10 µM (EKVX): -89%; growth at 1 µM (HCC 2998 [11]): 70%; growth at 10 µM (SR): -49%; GI50 (HT-29): 1.29 µM; LC50 (concentration killing 50% of cells) (HT-29): 6.97 µM; TGI (HT-29): 2.99 µM; growth at 10 µM (SNB-75): -32%
